Laboratory results published in ChEMBL document CHEMBL5120760, “Terpenoids and Meroterpenoids from Cultures of Two Grass-Associated Species of Amylosporus (Basidiomycota)” (J Nat Prod, 2022).
Converted amounts (≈) assume the structure as drawn.

Experiments:
Mucor hiemalis = test: Antifungal activity against Mucor hiemalis DSM 2656 assessed as inhibition of fungal growth incubated for overnight by serial dilution method; type: functional
Bacillus subtilis = test: Antibacterial activity aginst Bacillus subtilis DSM 10 assessed as inhibition of bacterial growth incubated for overnight by serial dilution method; type: functional
KB 3-1 = test: Cytotoxicity against human KB 3-1 cells assessed as inhibition of cell proliferation incubated for 5 days by MTT assay; type: functional, cell-based; conditions: KB 3-1, 120 h
Procedure, shortened: (§1)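 Colorimetric MTT tetrazolium assay, with epothilone B (1 mg/mL stock) as the positive control. IC50 was determined.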

Staphylococcus aureus = test: Antibacterial activity against Staphylococcus aureus DSM 346 assessed as inhibition of bacterial growth incubated for overnight by serial dilution method; type: functional
L929 = test: Cytotoxicity against mouse L929 cells assessed as inhibition of cell proliferation incubated for 5 days by MTT assay; type: functional, cell-based; conditions: L929, 120 h; procedure, shortened: as §1
Escherichia coli = test: Antibacterial activity against Escherichia coli DSM 1116 assessed as inhibition of bacterial growth incubated for overnight by serial dilution method; type: functional
[1] = test system: Chromobacterium violaceum; test: Antibacterial activity against Chromobacterium violaceum DSM 30191 assessed as inhibition of bacterial growth incubated for overnight by serial dilution method; type: functional
Micrococcus luteus = test: Antibacterial activity against Micrococcus luteus DSM 1790 assessed as inhibition of bacterial growth incubated for overnight by serial dilution method; type: functional
Pseudomonas aeruginosa = test: Antibacterial activity against Pseudomonas aeruginosa PA 14 assessed as inhibition of bacterial growth incubated for overnight by serial dilution method; type: functional, organism-based
SK-OV-3 = test: Cytotoxicity against human SK-OV-3 cells assessed as inhibition of cell proliferation incubated for 5 days by MTT assay; type: functional, cell-based; conditions: SK-OV-3, 120 h; procedure, shortened: as §1
Wickerhamomyces anomalus = test: Antifungal activity against Pichia anomala DSM 6766 assessed as inhibition of fungal growth incubated for overnight by serial dilution method; type: functional, organism-based
[2] = test system: Schizosaccharomyces pombe; test: Antifungal activity against Schizosaccharomyces pombe DSM 70572 assessed as inhibition of fungal growth incubated for overnight by serial dilution method; type: functional, organism-based
Rhodotorula glutinis = test: Antifungal activity against Rhodotorula glutinis DSM 10134 assessed as inhibition of fungal growth incubated for overnight by serial dilution method; type: functional, organism-based
[3] = test system: Mycolicibacterium smegmatis; test: Antibacterial activity against Mycobacterium smegmatis ATCC 700084 assessed as inhibition of bacterial growth incubated for overnight by serial dilution method; type: functional

| Compound | MIC (Mucor hiemalis) | MIC (Bacillus subtilis) | IC50 (KB 3-1) | MIC (Staphylococcus aureus) | IC50 (L929) | other results |
| --- | --- | --- | --- | --- | --- | --- |
| CC(C)=CCc1c(C)cc(O)c(CC=C(C)C)c1O | 33.3 µg/mL (≈ 128 µM) | 33.3 µg/mL (≈ 128 µM) | 57.7 µM | 33.3 µg/mL (≈ 128 µM) | 53.8 µM | – |
| CC(C)=CCC/C(C)=C/Cc1c(O)cc(C)c(C(=O)O)c1O | – | 66.7 µg/mL (≈ 219 µM) | – | 66.7 µg/mL (≈ 219 µM) | – | – |
| CN(C)[C@@H]1C(=O)C(C(N)=O)=C(O)[C@@]2(O)C(=O)C3=C(O)c4c(O)cccc4[C@@](C)(O)[C@H]3[C@H](O)[C@@H]12 | – | 3.33 µg/mL (≈ 7.23 µM) | – | 0.4 µg/mL (≈ 0.869 µM) | – | MIC (Escherichia coli): 8.3 µg/mL (≈ 18 µM); MIC [1]: 1.7 µg/mL (≈ 3.69 µM); MIC (Micrococcus luteus): 0.83 µg/mL (≈ 1.8 µM) |
| CC(C)=CCc1c(C)c(C(=O)O)c(O)c(CC=C(C)C)c1O | 66.7 µg/mL (≈ 219 µM) | 66.7 µg/mL (≈ 219 µM) | 42.7 µM | 66.7 µg/mL (≈ 219 µM) | 59.2 µM | – |
| GENTAMICIN | – | – | – | – | – | MIC (Pseudomonas aeruginosa): 0.4 µg/mL |
| CC(C)=CCC/C(C)=C/Cc1c(O)cc(C)c(C=O)c1O | 16.7 µg/mL (≈ 57.8 µM) | 4.2 µg/mL (≈ 14.6 µM) | 62.5 µM | 8.33 µg/mL (≈ 28.9 µM) | 66 µM | MIC (Micrococcus luteus): 33.3 µg/mL (≈ 116 µM) |
| CC(C)=CCC/C(C)=C/Cc1c(O)c(Cl)c(C)c(C=O)c1O | 33.3 µg/mL (≈ 103 µM) | 2.1 µg/mL (≈ 6.5 µM) | 7.7 µM | 1.04 µg/mL (≈ 3.22 µM) | 18 µM | IC50 (SK-OV-3): 5.6 µM |
| NYSTATIN | 16.7 µg/mL | – | – | – | – | MIC (Wickerhamomyces anomalus): 16.7 µg/mL; MIC [2]: 16.7 µg/mL; MIC (Rhodotorula glutinis): 4.2 µg/mL |
| C/C(=C\c1csc(C)n1)[C@@H]1C[C@@H]2O[C@]2(C)CCC[C@H](C)[C@H](O)[C@@H](C)C(=O)C(C)(C)[C@@H](O)CC(=O)O1 [PATUPILONE] | – | – | 6.9e-05 µM | – | 0.0014 µM | – |
| NC[C@H]1O[C@H](O[C@H]2[C@H](O)[C@@H](O[C@H]3O[C@H](CO)[C@@H](O)[C@H](N)[C@H]3O)[C@H](N)C[C@@H]2N)[C@H](O)[C@@H](O)[C@@H]1O [KANAMYCIN] | – | – | – | – | – | MIC [3]: 1.7 µg/mL (≈ 3.51 µM) |
